ZTA counter – blocks Epstein-Barr virus ZTA, an EBNA-1 counter-screen. P03206. ZTA-DNA binding, fluorescence polarization. inhibition, % at 11 µM. hit rate 0.15% among 320,000. AID 2234; in the data active = inhibition above about 33%
Target sequence (P03206 whole entry, looked up): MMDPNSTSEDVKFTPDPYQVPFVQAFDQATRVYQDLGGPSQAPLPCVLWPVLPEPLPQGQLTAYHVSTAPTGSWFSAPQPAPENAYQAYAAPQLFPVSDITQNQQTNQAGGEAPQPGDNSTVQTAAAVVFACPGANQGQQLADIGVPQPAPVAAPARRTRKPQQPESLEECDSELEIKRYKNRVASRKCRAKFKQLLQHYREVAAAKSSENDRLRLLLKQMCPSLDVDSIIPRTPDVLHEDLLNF
UBC13 inh – human UBC13 polyubiquitination inhibition. UBC13 polyubiquitin chain formation, TR-FRET. inhibition, % at 20 µM. hit rate 0.47% among 330,000; in the data active = inhibition above about 45%, passing the limit was not always enough
Target sequence (P61088 whole entry, looked up): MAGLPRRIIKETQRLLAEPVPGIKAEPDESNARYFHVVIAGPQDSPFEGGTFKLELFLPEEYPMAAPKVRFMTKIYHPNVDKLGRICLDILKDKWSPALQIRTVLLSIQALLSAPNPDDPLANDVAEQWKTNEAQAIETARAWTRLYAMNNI
EBNA-1 inhibitor – blocks EBNA-1 binding to DNA; inhibition, % at 14.8 µM; EBNA-1 DNA binding, fluorescence polarization; AID 1950; hit rate 0.34% among 300,000; in the data active = inhibition above about 28%
PREPL inh – inhibits the human prolyl oligopeptidase-like enzyme. hit rate 0.68% among 320,000. inhibition, % at 5.96 µM. recombinant PREPL, fluorescence polarization activity-based probe. Q4J6C6;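 also: 0% = enzyme with DMSO and 100% = wells lacking enzyme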
Apaf1 inhib – inhibitors of human Apaf-1 apoptosome; O14727; reconstituted apoptosome caspase-3 activity, DEVD-Rh110 fluorescence; inhibition, % at 20 µM; hit rate 0.71% among 330,000; AID 489030; active = inhibition of at least 40% at 20 µM;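 also: plate controls were DMSO wells for no effect and DEVD-CHO caspase inhibitor wells for full effect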
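System: reconstituted apoptosome with Apaf-1, cytochrome c, caspase-9, procaspase-3, dATP; Signal: Rh110 fluorescence intensity; Schedule: 30 min compound preincubation, 50 min activation, room temperature; Reagent: cytochrome c trigger plus (Z-DEVD)2-Rh110 caspase-3 substrate.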
Zta DNA confirm – confirmation of Epstein-Barr virus ZTA DNA binding inhibitors; shares compounds with ZTA counter; Zta-ZRE DNA binding, fluorescence polarization; inhibition, % at 11.1 µM; hit rate 30% among 320;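 active = mean inhibition across triplicate runs above the hit threshold derived for the original primary screen, cut at about 33% in these data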;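 also: 0% = Zta with DMSO and 100% = wells lacking Zta protein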
EBNA1 counter – EBNA-1 DNA binding inhibition, counter-screen for ZTA; 320 tested, under 10 active; shares compounds with ZTA counter; fluorescence polarization; inhibition, % at 14.8 µM; call rule not given here
PREPL inh cf – human PREPL inhibition, confirmation; shares compounds with PREPL inh; hit rate 67% among 2,000; AID 2803; recombinant PREPL, fluorescence polarization activity probe; inhibition, % at 5.96 µM;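 also: 0% = protein with DMSO and 100% = wells lacking protein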
The depositor's hits bear a star. Hits are enriched below; roughly 1.7% of the tested compounds scored in any of these assays. Rule as the data show it, unless noted: active = inhibition above about 43%; inactive = the rest.

Results for COc1ccc2c(c1)c(CCN)c(C)n2Cc1ccccc1 ?
ZTA counter: 11.7; UBC13 inh: 14.6; EBNA-1 inhibitor: 2.1; PREPL inh: 44.5*; Apaf1 inhib: 12.9; PREPL inh cf: 42.0

Results for COc1ccc(C[C@H]2NC[C@H](O)[C@H]2OC(C)=O)cc1 ?
ZTA counter: 11.5; UBC13 inh: 7.3; EBNA-1 inhibitor: 7.6; PREPL inh: 4.4; Apaf1 inhib: 3.5

Results for COC(=O)[C@H]1C[C@@H]1[C@H](NP(=O)(c1ccccc1)c1ccccc1)c1ccccc1 ?
ZTA counter: -7.1; UBC13 inh: -4.7; EBNA-1 inhibitor: 12.2; PREPL inh: 46.6*; Apaf1 inhib: 6.8; PREPL inh cf: 46.5*

How did C[C@@]1(CO)[C@H](O)CC[C@@]2(C)[C@H]1CC[C@H]1C[C@@H]3C[C@@]12CC[C@]3(O)CO do in these assays?
ZTA counter: -19.7; EBNA-1 inhibitor: 4.2; PREPL inh: 12.9

What do the screens show for `CCN(CC)c1ccc(N=Cc2c(O)n(-c3ccc(Cl)cc3)c(=O)[nH]c2=O)cc1`?
ZTA counter: -8.6; UBC13 inh: -33.3; EBNA-1 inhibitor: -3.8; PREPL inh: 19.8; Apaf1 inhib: 27.9

What do the screens show for `CC(Cc1ccccc1)NC(=O)C(c1ccc(N)cc1)c1ccc(N)cc1` (centres undefined)?
ZTA counter: 1.1; UBC13 inh: 4.6; EBNA-1 inhibitor: 5.0; PREPL inh: 49.5*; Apaf1 inhib: -0.2; PREPL inh cf: 32.6

What do the screens show for `Cc1[nH]c2ccccc2c1CCCNC1CCCCC1`?
ZTA counter: -9.7; UBC13 inh: 12.9; EBNA-1 inhibitor: 5.3; PREPL inh: 45.3*; Apaf1 inhib: -19.8; PREPL inh cf: 34.3

What do the screens show for `C=C[C@@H]1C[C@@]1(C)[C@@H](NP(=O)(c1ccccc1)c1ccccc1)c1ccccc1`?
ZTA counter: 8.7; UBC13 inh: 10.5; EBNA-1 inhibitor: 9.3; PREPL inh: 48.4*; Apaf1 inhib: 12.2; PREPL inh cf: 48.1*

How did Cc1cccc(N=Cc2c(O)n(-c3ccccc3C)c(=O)[nH]c2=O)c1 do in these assays?
ZTA counter: 12.9; UBC13 inh: -6.5; EBNA-1 inhibitor: 6.0; PREPL inh: -1.6; Apaf1 inhib: -20.6

Results for CC(C)Nc1ccc(Nc2ccccc2)cc1 ?
ZTA counter: -3.1; UBC13 inh: 2.7; EBNA-1 inhibitor: -5.0; PREPL inh: 77.2*; Apaf1 inhib: 17.7; PREPL inh cf: 55.2*

What do the screens show for `CCCCn1c(C)c(C(=O)OCC)c2c(CN3CCCC3)c(O)ccc21`?
ZTA counter: -2.0; UBC13 inh: 15.7; EBNA-1 inhibitor: 2.1; PREPL inh: 54.6*; Apaf1 inhib: 10.5; PREPL inh cf: 33.9

How did CC1=NCCc2c1[nH]c1ccccc21 do in these assays?
ZTA counter: -18.4; UBC13 inh: 7.9; EBNA-1 inhibitor: -5.5; PREPL inh: 57.1*; Apaf1 inhib: 27.2; PREPL inh cf: 26.6

How did COc1ccc2[nH]c3c(c2c1)CCNC3C (centres undefined) do in these assays?
ZTA counter: 7.7; UBC13 inh: 7.6; EBNA-1 inhibitor: 6.3; PREPL inh: 12.9; Apaf1 inhib: -19.7

What do the screens show for `CCN1CCN(c2cc(N3CCCC3)c(F)cc2[N+](=O)[O-])CC1`?
ZTA counter: -2.0; UBC13 inh: -98.9; EBNA-1 inhibitor: -2.6; PREPL inh: 12.3; Apaf1 inhib: 1.2

How did O=C1CN=C(c2ccccc2)c2cc(Br)ccc2N1Cc1cc(=O)n2ccccc2n1 do in these assays?
ZTA counter: -7.4; UBC13 inh: -4.0; EBNA-1 inhibitor: -9.8; PREPL inh: 50.1*; Apaf1 inhib: 4.8

Results for COc1ccc2c(c1)NP(=S)(Oc1ccccc1)N2 (centres undefined) ?
ZTA counter: -0.5; UBC13 inh: -3.6; EBNA-1 inhibitor: 8.7; PREPL inh: 18.6; Apaf1 inhib: 50.1*

What do the screens show for `CN1CCc2cc(O)cc3c2[C@H]1Cc1ccc(O)c(O)c1-3`?
ZTA counter: -20.1; UBC13 inh: 27.0; EBNA-1 inhibitor: 0.9; PREPL inh: 17.4; Apaf1 inhib: 37.8

Results for COc1ccc2c3c([nH]c2c1)C(C)NCC3 (centres undefined) ?
ZTA counter: -4.6; UBC13 inh: 6.0; EBNA-1 inhibitor: -6.7; PREPL inh: 66.8*; Apaf1 inhib: 26.2; PREPL inh cf: 4.0

How did COc1ccccc1N1C(=O)CC(=O)NC1=O do in these assays?
ZTA counter: -1.8; UBC13 inh: 4.1; EBNA-1 inhibitor: -15.0; PREPL inh: -3.1; Apaf1 inhib: -7.4

Results for CCCCn1c(NC(=O)c2ccc(Br)o2)c(C(=O)OCC)c2nc3ccccc3nc21 ?
ZTA counter: -12.8; UBC13 inh: -35.6; EBNA-1 inhibitor: 7.0; PREPL inh: 42.6; Apaf1 inhib: 79.1*

What do the screens show for `CCOc1ccc(N2C(=O)/C(=C/c3ccco3)C(=O)NC2=S)cc1`?
ZTA counter: 20.1; UBC13 inh: -20.3; EBNA-1 inhibitor: 12.5; PREPL inh: -7.0; Apaf1 inhib: 2.3

How did Cc1nc2ccsc2c(=O)n1-c1ccccc1Cl do in these assays?
ZTA counter: 4.0; UBC13 inh: -8.4; EBNA-1 inhibitor: -7.4; PREPL inh: -12.2; Apaf1 inhib: -15.9

What do the screens show for `COc1cccc(-n2c(=S)[nH]c3ccccc3c2=O)c1`?
ZTA counter: -19.7; UBC13 inh: 16.8; EBNA-1 inhibitor: -0.5; PREPL inh: -2.2; Apaf1 inhib: 2.2

How did Cn1ncnc2c(=O)n(C)c(=O)nc1-2 do in these assays?
ZTA counter: 59.0*; UBC13 inh: -59.9; EBNA-1 inhibitor: 1.1; PREPL inh: 44.4*; Apaf1 inhib: 98.9*; Zta DNA confirm: 72.0*; EBNA1 counter: -10.8; PREPL inh cf: 53.7*

Results for COc1ccc(CCNC(=O)c2c(N)n(CCN3CCOCC3)c3nc4ccccc4nc23)cc1 ?
ZTA counter: -5.6; UBC13 inh: 31.5; EBNA-1 inhibitor: -7.2; PREPL inh: 18.6; Apaf1 inhib: 29.1

What do the screens show for `O=C(COC(=O)Cc1ccccc1)Nc1cccnc1Cl`?
ZTA counter: -16.4; UBC13 inh: 6.0; EBNA-1 inhibitor: -2.9; PREPL inh: 0.9; Apaf1 inhib: -11.6

How did Clc1ccc(NC2=NCCCS2)cc1Cl do in these assays?
ZTA counter: 0.2; UBC13 inh: 8.0; EBNA-1 inhibitor: -1.7; PREPL inh: -9.1; Apaf1 inhib: 2.0

Compound activity (PubChem)
